Experimental findings from ChEMBL document CHEMBL1145471, “Small molecule regulators of autophagy identified by an image-based high-throughput screen” (Proc Natl Acad Sci U S A, 2007) are described below.

Common to all, as to assay type: functional
The test system of assay [1] is H4. The assay can be described thus: Increase in light chain 3-GFP+ autophagosome vesicle intensity per cell in human H4 cells at 5.2 uM after 24 hrs by high throughput fluorescence microscopy relative to control. The method, boiled down:
(§1)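 H4 cells stably expressing LC3-GFP were grown in DMEM with 10% FBS and 2 mM L-glutamine at 37°C, 5% CO2. They were exposed to each compound for 24 h, with DMSO as negative and rapamycin as positive control. Cells were then fixed in 4% paraformaldehyde and stained with 3 μg/ml DAPI. High-throughput fluorescence imaging scored LC3-GFP spot number, size and intensity, expressed relative to DMSO. Mean ± SD of triplicates; experiments repeated three times.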

In assay [2] the test system is H4. Kind of assay: Decrease in FYVE-RFP+ vesicle intensity per cell in human H4 cells after 8 hrs relative to control. On the set-up: concentration or dose not given beside the values; scale not given: the % may be the effect or the level left. The method, boiled down: (§2)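 H4 cells stably expressing FYVE-RFP (H4-FYVE), grown in DMEM with 10% FBS, penicillin/streptomycin and 2 mM L-glutamine at 37°C, 5% CO2, seeded in 96-well plates and exposed to compound. Fixed in 4% paraformaldehyde, nuclei stained with 3 μg/ml DAPI, FYVE-RFP+ vesicles quantified by high-throughput fluorescence microscopy against DMSO control. Triplicate wells, mean ± SD.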

Assay [3] relates to H4. The assay can be described thus: Increase in light chain 3-GFP+ autophagosome vesicle number per cell in human H4 cells at 5.2 uM after 24 hrs by high throughput fluorescence microscopy relative to control. The method, boiled down:
as §1

For assay [4], the system named is H4. The assay can be described thus: Increase in light chain 3-GFP+ autophagosome vesicle area per cell in human H4 cells at 5.2 uM after 24 hrs by high throughput fluorescence microscopy relative to control. A digest of the protocol:
(§3)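 H4 cells stably expressing LC3-GFP, seeded in 96-well plates and exposed to compound for 24 h; screening concentrations were 3–12 μM, with rapamycin 0.22 μM and bafilomycin A1 0.40 μM. Cells fixed in 4% paraformaldehyde and stained with 3 μg/ml DAPI. Number, size and intensity of LC3-GFP spots measured by high-throughput fluorescence microscopy and expressed as percent of DMSO-treated wells. Rapamycin was the positive control. Triplicate wells, mean ± SD; experiments repeated three times.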

The subject of assay [5] is H4. The assay can be described thus: Increase in long-lived protein degradation in human H4 cells after 24 hrs relative to control. Set-up: concentration or dose not given beside the values.
For assay [6], the system named is H4. Kind of assay: Decrease in FYVE-RFP+ vesicle intensity per cell in human H4 cells after 2 hrs relative to control. Set-up: concentration or dose not given beside the values; scale not given: the % may be the effect or the level left. A digest of the protocol:
as §2

The test system of assay [7] is H4. The assay can be described thus: Increase in long-lived protein degradation in human H4 cells after 2 hrs relative to control. Set-up: concentration or dose not given beside the values.
The test system of assay [8] is H4. Kind of assay: Decrease in FYVE-RFP+ vesicle intensity per cell in human H4 cells after 4 hrs relative to control. Set-up: concentration or dose not given beside the values; scale not given: the % may be the effect or the level left. A digest of the protocol: as §2
Assay [9] has as its system H4. The assay can be described thus: Increase in long-lived protein degradation in human H4 cells after 4 hrs relative to control. Set-up: concentration or dose not given beside the values.
Assay [10] concerns H4. Kind of assay: Induction of light chain 3-GFP level in human H4 cells at 5.2 uM after 24 hrs by high throughput fluorescence microscopy relative to control. The method, boiled down: (§4)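 H4 cells stably expressing LC3-GFP, grown in DMEM with 10% FBS, penicillin/streptomycin and 2 mM L-glutamine at 37°C, 5% CO2. Cells were seeded in 96-well plates and exposed to library compounds at 3–12 μM for 24 h, then fixed in 4% paraformaldehyde and stained with 3 μg/ml DAPI. LC3-GFP spot number, size and intensity were measured by high-throughput fluorescence microscopy and expressed relative to DMSO. Triplicates, mean ± SD.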

Assay [11] deals with H4. Kind of assay: Increase in long-lived protein degradation in human H4 cells after 1 hr relative to control. On the set-up: concentration or dose not given beside the values.
Assay [12] deals with H4. Kind of assay: Increase in light chain 3-GFP+ autophagosome vesicle intensity per cell in human H4 cells at 6.9 uM after 24 hrs by high throughput fluorescence microscopy relative to control. The method, boiled down:
as §1

For assay [13], the system named is H4. The assay can be described thus: Effect on FYVE-RFP+ vesicle intensity per cell in human H4 cells after 8 hrs relative to control. On the set-up: concentration or dose not given beside the values. A digest of the protocol: as §2
Assay [14] relates to H4. The assay can be described thus: Effect on FYVE-RFP+ vesicle intensity per cell in human H4 cells after 4 hrs relative to control. On the set-up: concentration or dose not given beside the values. The method, boiled down:
as §2

The test system of assay [15] is H4. The assay can be described thus: Increase in light chain 3-GFP+ autophagosome vesicle number per cell in human H4 cells at 6.9 uM after 24 hrs by high throughput fluorescence microscopy relative to control. A digest of the protocol:
as §1

The test system of assay [16] is H4. Kind of assay: Increase in light chain 3-GFP+ autophagosome vesicle area per cell in human H4 cells at 6.9 uM after 24 hrs by high throughput fluorescence microscopy relative to control. The method, boiled down:
as §3

Assay [17] concerns H4. Kind of assay: Effect on FYVE-RFP+ vesicle intensity per cell in human H4 cells after 2 hrs relative to control. On the set-up: concentration or dose not given beside the values. A digest of the protocol:
as §2

The subject of assay [18] is H4. The assay can be described thus: Induction of light chain 3-GFP level in human H4 cells at 6.9 uM after 24 hrs by high throughput fluorescence microscopy relative to control. The method, boiled down: as §4
Assay [19] deals with H4. Kind of assay: Increase in light chain 3-GFP+ autophagosome vesicle area per cell in human H4 cells at 6.2 uM after 24 hrs by high throughput fluorescence microscopy relative to control. The method, boiled down:
as §3

Assay [20] has as its system H4. The assay can be described thus: Increase in light chain 3-GFP+ autophagosome vesicle number per cell in human H4 cells at 6.2 uM after 24 hrs by high throughput fluorescence microscopy relative to control. A digest of the protocol:
as §1

The test system of assay [21] is H4. The assay can be described thus: Increase in light chain 3-GFP+ autophagosome vesicle intensity per cell in human H4 cells at 6.2 uM after 24 hrs by high throughput fluorescence microscopy relative to control. A digest of the protocol:
as §1

Assay [22] relates to H4. The assay can be described thus: Induction of light chain 3-GFP level in human H4 cells at 6.2 uM after 24 hrs by high throughput fluorescence microscopy relative to control. The method, boiled down: as §4

With `Fc1ccc(C(c2ccc(F)cc2)N2CCN(C/C=C/c3ccccc3)CC2)cc1` [FLUNARIZINE], the Activity in the assay with H4 [1] is listed as 203.66%; with H4 [2], 48.6%; with H4 [3], 155.03%; in the assay with H4 [4], 179.26%; with H4 [5], 113.6%; in the assay on H4 [6] it was 53.92%. The Activity was 107.1% in the assay on H4 [7]; 44.48% with H4 [8]; 93.65% with H4 [9]; 104.67% with H4 [10]; 97.33% in the assay with H4 [11].
Take `O=c1cc(N2CCOCC2)oc2c(-c3ccccc3)cccc12` [LY-294002]: the Activity was determined as 11.09% in the assay with H4 [2], 24.99% in the assay on H4 [6] and 14.79% in the assay on H4 [8].
`C=C[C@H]1CN2CC[C@H]1C[C@H]2[C@H](O)c1ccnc2ccc(OC)cc12` [QUININE]: the Activity amounted to 165.01% with H4 [12]; 60.7% in the assay on H4 [13]; 78.03% with H4 [14]; 103.56% in the assay with H4 [5]; 146.94% with H4 [15]; 110.94% in the assay on H4 [7]. Besides, the Activity in the assay with H4 [16] was 160.38%; with H4 [9], 99.32%; in the assay on H4 [17] it was 70.35%; in the assay with H4 [18], 115.16%; with H4 [11] it was 94.35%.
With `CCCC[C@@H](C=O)NC(=O)[C@H](CC(C)C)NC(=O)OCc1ccccc1` [CALPEPTIN], the Activity in the assay with H4 [12] is on record as 232.89%; in the assay with H4 [2], 61.02%; in the assay on H4 [5], 81.62%; in the assay on H4 [6] it was 58.44%; in the assay with H4 [15], 177.07%; with H4 [7], 68.3%. Besides, the Activity came to 63.28% in the assay with H4 [8]; 207.34% in the assay with H4 [16]; 78.67% with H4 [9]; 128.87% in the assay with H4 [18]; 73.3% with H4 [11].
On to `CN(CCc1ccc(Cl)c(Cl)c1)CC(O)COc1ccc(NS(C)(=O)=O)cc1` (centres undefined), for which the Activity in the assay with H4 [1] worked out at 222.83%; in the assay with H4 [3], 166.24%; with H4 [4], 192.05%; in the assay on H4 [13] it was 66.35%; with H4 [14], 71.97%; in the assay on H4 [5], 96.25%. In addition, the Activity with H4 [7] is reported as 86.27%; in the assay with H4 [9], 91.75%; in the assay with H4 [17], 68.06%; in the assay on H4 [10] it was 135.28%; in the assay with H4 [11], 95.15%.
For the compound `CC[C@H]1[C@@H]2C=C[C@H]3[C@@H](C[C@H]4/C=C/C(=O)C5=C[C@H](CCCNC(=O)/C=C\C[C@H]34)NC5=O)[C@H]2C[C@H]1C` [IKARUGAMYCIN], the Activity in the assay with H4 [1] is reported as 172.85%; in the assay on H4 [3], 75.79%; with H4 [4], 107.27%; with H4 [10], 50.16%.
With `CC(C)COCC(CN(Cc1ccccc1)c1ccccc1)N1CCCC1` (centres undefined) [BEPRIDIL], the Activity with H4 [19] came out at 160.34%; in the assay with H4 [2], 35.94%; in the assay with H4 [20], 144.05%; in the assay with H4 [5], 117.59%; with H4 [6], 65.27%; in the assay on H4 [21] it was 168.39%. The Activity in the assay with H4 [22] is given as 111.92%; with H4 [7], 112.64%; in the assay on H4 [8], 45.17%; in the assay on H4 [9], 98.78%; in the assay on H4 [11] it was 101.9%.
`CC(C)[C@@H](O)CC[C@@H](C)[C@H]1CC[C@H]2[C@@H]3CC=C4C[C@@H](O)CC[C@]4(C)[C@H]3CC[C@]12C`: the Activity worked out at 299.59% with H4 [19]; 38.51% in the assay with H4 [2]; 220.93% with H4 [20]; 106.22% in the assay on H4 [5]; 38.02% in the assay on H4 [6]; 648.9% in the assay on H4 [21]. Also, the Activity in the assay with H4 [22] is 108.2%; with H4 [7], 105.76%; in the assay on H4 [8], 38.32%; in the assay with H4 [9] it was 89.7%; with H4 [11] it was 125.06%.
For the compound `COc1ccc(CCN(C)CCC[C@](C#N)(c2ccc(OC)c(OC)c2)C(C)C)cc1OC` [VERAPAMIL], the Activity with H4 [1] is 238.6%; in the assay with H4 [3], 168.55%; with H4 [4] it was 200.63%; in the assay on H4 [5], 94.39%; in the assay with H4 [7], 114.92%; with H4 [9], 97.84%. Besides, the Activity with H4 [10] is on record as 132.44%; with H4 [11], 103.33%.
`C=C1[C@@H](C)[C@H]2[C@H](Cc3ccccc3)NC(=O)[C@]23OC(=O)/C=C/[C@H](O)CCC[C@@H](C)C/C=C/[C@H]3[C@@H]1O` [CYTOCHALASIN B]: the Activity with H4 [1] was found to be 286.43%; in the assay on H4 [3] it was 208.73%; in the assay with H4 [4], 247.77%; in the assay on H4 [10], 30.58%.
Consider `CC(/C=C/C(=O)NO)=C\[C@@H](C)C(=O)c1ccc(N(C)C)cc1` [TRICHOSTATIN], for which the Activity in the assay on H4 [1] is reported as 1649.69%; with H4 [3] it was 636.52%; with H4 [4], 864.85%; with H4 [10] it was 40.15%.
As for `O=C1Nc2ccccc2/C1=C1/Nc2ccccc2C1=O` [INDIRUBIN], the Activity with H4 [2] was found to be 59.18%; with H4 [5], 100.5%; in the assay on H4 [6], 73.16%; with H4 [7], 94.5%; in the assay with H4 [8], 35.1%; in the assay on H4 [9] it was 95.3%. Further, the Activity with H4 [11] came to 105.91%.
As for `O=S(=O)(c1cccc2c(Cl)cccc12)N1CCCNCC1`, the Activity was 447.81% in the assay on H4 [12], 210.65% in the assay on H4 [15], 272.31% in the assay on H4 [16] and 82.33% with H4 [18].
Consider `COc1ccc(CCCOC(Cn2ccnc2)c2ccc(OC)cc2)cc1` (centres undefined), for which the Activity in the assay with H4 [19] is 209.11%; with H4 [20], 179.88%; with H4 [21], 285.59%; with H4 [22], 42.96%.
